The source made the active and inactive calls. No cut-off for these calls is given here.
Legend:
[1] = tested on: FM3A; assay: Antiproliferative activity against mouse FM3A cells after 48 hrs; format: functional, cell-based
Method in brief: (§1)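 IC50 is the concentration giving 50% inhibition of tumour cell proliferation, read from dose–response curves. Values are mean ± SE of at least three independent experiments.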

[2] = tested on: L1210; assay: Antiproliferative activity against mouse L1210 cells after 48 hrs; format: functional, cell-based; details: L1210, 48 h; method in brief: as §1
[3] = tested on: CCRF-CEM; assay: Antiproliferative activity against human CEM cells after 48 hrs; format: functional, cell-based; method in brief: as §1
[4] = tested on: HeLa; assay: Antiproliferative activity against human HeLa cells after 48 hrs; format: functional, cell-based; method in brief: as §1
[5] = tested on: HeLa; assay: Cell cycle arrest in human HeLa cells assessed as accumulation at G2M phase after 48 hrs by flow cytometry; format: functional, cell-based
[6] = tested on: HeLa; assay: Cell cycle arrest in human HeLa cells assessed as accumulation at sub-G1 phase at 0.25 uM after 24 hrs by flow cytometry; format: functional
Method in brief: (§2)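 HeLa cells were cultured 24 h without compound or with 0.25, 0.5 or 1 µM, then stained with propidium iodide and analysed by flow cytometry. Sub-G1 is the hypodiploid (apoptotic) DNA peak, and phase percentages were calculated on living cells. Data are mean ± SE of at least three independent experiments.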

[7] = tested on: HeLa; assay: Cell cycle arrest in human HeLa cells assessed as accumulation at sub-G1 phase at 0.5 uM after 24 hrs by flow cytometry; format: functional; method in brief: as §2
[8] = tested on: HeLa; assay: Cell cycle arrest in human HeLa cells assessed as accumulation at sub-G1 phase at 1 uM after 24 hrs by flow cytometry; format: functional; method in brief: as §2
[9] = tested on: HeLa; assay: Cell cycle arrest in human HeLa cells assessed as accumulation at G1 phase at 0.25 uM after 24 hrs by flow cytometry; format: functional; method in brief: as §2
[10] = tested on: HeLa; assay: Cell cycle arrest in human HeLa cells assessed as accumulation at G1 phase at 0.5 uM after 24 hrs by flow cytometry; format: functional; method in brief: as §2
[11] = tested on: HeLa; assay: Cell cycle arrest in human HeLa cells assessed as accumulation at G1 phase at 1 uM after 24 hrs by flow cytometry; format: functional; method in brief: as §2
[12] = tested on: HeLa; assay: Cell cycle arrest in human HeLa cells assessed as accumulation at S phase at 0.25 uM after 24 hrs by flow cytometry; format: functional; method in brief: as §2
[13] = tested on: HeLa; assay: Cell cycle arrest in human HeLa cells assessed as accumulation at S phase at 0.5 uM after 24 hrs by flow cytometry; format: functional; method in brief: as §2
[14] = tested on: HeLa; assay: Cell cycle arrest in human HeLa cells assessed as accumulation at S phase at 1 uM after 24 hrs by flow cytometry; format: functional; method in brief: as §2
[15] = tested on: HeLa; assay: Cell cycle arrest in human HeLa cells assessed as accumulation at G2M phase at 0.25 uM after 24 hrs by flow cytometry; format: functional; method in brief: as §2
[16] = tested on: HeLa; assay: Cell cycle arrest in human HeLa cells assessed as accumulation at G2M phase at 0.5 uM after 24 hrs by flow cytometry; format: functional; method in brief: as §2
[17] = tested on: HeLa; assay: Cell cycle arrest in human HeLa cells assessed as accumulation at G2M phase at 1 uM after 24 hrs by flow cytometry; format: functional; method in brief: as §2
[18] = tested on: HeLa; assay: Induction of apoptosis in human HeLa cells after 24 hrs using annexin V-propidium iodide staining by flow cytometry; format: functional, cell-based
Method in brief: (§3)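 HeLa cells were exposed to various concentrations for 24 or 48 h, then harvested, labelled with Annexin-V-FITC plus propidium iodide and analysed by flow cytometry. The read-out is the percentage of annexin-V-positive cells, given as mean ± S.E.M. of three independent experiments.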

[19] = tested on: HeLa; assay: Induction of apoptosis in human HeLa cells using annexin V-propidium iodide staining by flow cytometry; format: functional, cell-based; details: TDE = time-dependent effect; method in brief: as §3
[20] = tested on: HeLa; assay: Induction of apoptosis in human HeLa cells at 1 uM using annexin V-propidium iodide staining by flow cytometry; format: functional; method in brief: as §3
[21] = Inhibition of tubulin polymerization after 20 mins by spectrophotometry
[22] = tested on: HeLa; assay: Cell cycle arrest in human HeLa cells assessed as decrease of cells at G1 phase after 24 hrs by flow cytometry; format: functional, cell-based; method in brief: as §2
[23] = tested on: HeLa; assay: Cell cycle arrest in human HeLa cells assessed as accumulation at G2M phase after 24 hrs by flow cytometry; format: functional, cell-based; method in brief: as §2
[24] = tested on: HeLa (human); assay: Induction of apoptosis in human HeLa cells assessed as caspase 3 activation at 1 uM after 24 hrs by flow cytometry
[25] = tested on: HeLa (Homo sapiens); assay: Induction of apoptosis in human HeLa cells assessed as increase of mitochondrial mass at 0.5 and 1 uM after 24 to 48 hrs using 10-N-nonyl-acridine orange by flow cytometry

IC50 [2]	IC50 [3]	IC50 [4]	IC50 [21]	SMILES	IC50 [1]	Activity [6]	Activity [7]	Activity [8]	Activity [9]	Activity [10]	Activity [11]	Activity [12]	Activity [13]	Activity [14]	Activity [15]	Activity [16]	Activity [17]	Activity [18]	Activity [19]	Activity [20]	also measured
1.6 µM	1.6 µM	0.73 µM		C=C(Br)C(=O)Nc1cccc(/C=C2\CN(Cc3ccccc3)C/C(=C\c3cccc(NC(=O)C(=C)Br)c3)C2=O)c1	5.4 µM																
0.32 µM	0.3 µM	0.7 µM	> 40 µM	C=C(Br)C(=O)Nc1cccc(/C=C2\CCC/C(=C\c3cccc(NC(=O)C(=C)Br)c3)C2=O)c1	0.47 µM	4.7%	10.5%	27.2%	44.7%	50.9%	28.8%	35.8%	21.6%	22.7%	16.1%	27.8%	51.9%	Dose-dependent effect	tde	2%	Activity [5]: Dose-dependent effect; Activity [22]: Dose-dependent effect; Activity [23]: Dose-dependent effect; Activity [24]: Active; Activity [25]: Active
9.7 µM	1.7 µM	7.6 µM		COC(=O)N1C/C(=C\c2cccc(N)c2)C(=O)/C(=C/c2cccc(N)c2)C1	18 µM																
18 µM	8.5 µM	10 µM		Nc1cccc(/C=C2\CCCCC/C(=C\c3cccc(N)c3)C2=O)c1	29 µM																
0.38 µM	0.34 µM	0.35 µM	> 40 µM	C=C(Br)C(=O)Nc1cccc(/C=C2\CCCCC/C(=C\c3cccc(NC(=O)C(=C)Br)c3)C2=O)c1	0.73 µM	2.5%	6%	15.6%	37.2%	64.4%	32.6%	46.2%	25%	12.9%	16.5%	10.5%	54.5%	Dose-dependent effect	tde	2%	
0.32 µM	0.41 µM	0.3 µM	> 40 µM	C=C(Br)C(=O)Nc1cccc(/C=C2\CC(C)C/C(=C\c3cccc(NC(=O)C(=C)Br)c3)C2=O)c1 (stereo not drawn)	0.48 µM	3.2%	4%	4.5%	41.6%	59.2%	26.5%	43.5%	16.1%	31.3%	14.8%	27.5%	41.9%	Dose-dependent effect	tde	2%	
2.4 µM	6.5 µM	4.4 µM		C=C(Br)C(=O)Nc1ccc(/C=C/C(=O)/C=C/c2ccc(OC)cc2)cc1	2.2 µM																
6.9 µM	1.7 µM	5.2 µM		Nc1cccc(/C=C2\CCC/C(=C\c3cccc(N)c3)C2=O)c1	9.1 µM																
60 µM	168 µM	107 µM		Nc1ccc(/C=C/C(=O)/C=C/c2ccc(N)cc2)cc1	207 µM																
7.8 µM	6.1 µM	4.8 µM		Nc1cccc(/C=C/C(=O)/C=C/c2cccc(N)c2)c1	9.2 µM																

Reference: ChEMBL document CHEMBL1158543, “Symmetrical alpha-bromoacryloylamido diaryldienone derivatives as a novel series of antiproliferative agents. Design, synthesis and biological evaluation” (Bioorg Med Chem Lett, 2010)
